Assay results collected from several papers.
Each line is one published result; the experiments were not run side by side.
Effect on: cell growth or viability

SMILES	cell line	technique	tested at	time	quantity	result
CC(C)(C)c1cnc(CSc2cnc(NC(=O)C3CCN(CCCCCCCSc4cccc5c4C(=O)N(C4CCC(=O)NC4=O)C5=O)CC3)s2)o1 (stereo not shown)	HH	CCK-8	0.15 µM	–	viability	76.7%
CC(=NNC(=O)c1ccccc1Cl)c1ccc(Nc2nnc(-c3ccc(Cl)cc3)c3ccccc23)cc1	HepG2	MTT	0.312 µM	–	cell death	19.8%
CNc1ncc2c(/C=C/C(=O)N3CCCC(OC)C3)nn(Cc3cccc(C)c3)c2n1 (stereo not shown)	OE33	resazurin	–	5 days	EC50	17.6 µM
CC(C)(C)c1cnc(CSc2cnc(NC(=O)C3CCN(C(=O)COCCOCCSc4cccc5c4C(=O)N(C4CCC(=O)NC4=O)C5=O)CC3)s2)o1 (stereo not shown)	HH	CCK-8	0.4 µM	–	viability	47.3%
CC(=NNC(N)=S)c1ccc(Nc2nnc(-c3ccc(Cl)cc3)c3ccccc23)cc1	HepG2	MTT	78 nM	24 h	viability	95.6%
Nc1ncnc2c1c(/C=C/C(=O)N1CCCCC1)nn2CC1CCCC1	OE33	resazurin	–	5 days	EC50	> 30 µM
O=C(Nc1ccc(Oc2nnc(-c3ccc(Cl)cc3)c3ccccc23)cc1)c1ccccc1	HepG2	MTT	2.5 µM	24 h	viability	3.4%
CNc1ncc2c(/C=C/C(=O)O)nn(CC3CCCC3)c2n1	OE33	resazurin	–	5 days	EC50	> 30 µM
C=CC(=O)NC1CCN(c2ncc3ncnc(Nc4ccc(Oc5ccc6c(c5)ncn6C)c(C)c4)c3n2)CC1	PANC-03-27	–	–	–	EC50	0.0333 µM
CC(=NNC(=O)c1cccnc1)c1ccc(Nc2nnc(-c3ccc(Cl)cc3)c3ccccc23)cc1	HepG2	MTT	5 µM	–	cell death	96.8%
CNc1ncc2c(/C=C/C(=O)N3CCC(OC)CC3)nn(CC3CCCO3)c2n1 (stereo not shown)	OE33	resazurin	–	5 days	EC50	> 30 µM
CC(C)(C)c1cnc(CSc2cnc(NC(=O)C3CCN(CCCCCCCCSc4cccc5c4C(=O)N(C4CCC(=O)NC4=O)C5=O)CC3)s2)o1 (stereo not shown)	HH	CCK-8	10 nM	–	viability	98.2%
CNc1ncc2c(/C=C/C(=O)N3CCC(OC)CC3)nn(CCC(C)C)c2n1	OE33	resazurin	–	5 days	EC50	19.7 µM
CC(C)(C)c1cnc(CSc2cnc(NC(=O)C3CCN(C(=O)CCCSc4cccc5c4C(=O)N(C4CCC(=O)NC4=O)C5=O)CC3)s2)o1 (stereo not shown)	HH	CCK-8	1 nM	–	viability	98.1%
CNc1ncc2c(/C=C/C(=O)N3CCC(OC)CC3)nn(CC3CCCCC3)c2n1	OE33	resazurin	–	5 days	EC50	6.51 µM
CC(C)(C)c1cnc(CSc2cnc(NC(=O)C3CCN(CCCCCCCCSc4cccc5c4CN(C4CCC(=O)NC4=O)C5=O)CC3)s2)o1 (stereo not shown)	HH	CCK-8	50 nM	–	viability	90.8%
S=C(Nc1ccccc1)Nc1ccc(Oc2nnc(-c3ccc(Cl)cc3)c3ccccc23)cc1	HepG2	MTT	10 µM	–	cell death	97.2%
CC(C)(C)c1cnc(CSc2cnc(NC(=O)C3CCN(CCCCSc4cccc5c4C(=O)N(C4CCC(=O)NC4=O)C5=O)CC3)s2)o1 (stereo not shown)	HH	CCK-8	50 nM	–	viability	96.8%
CCOC(=O)c1nn(-c2cccc(Cl)c2)/c(=N/N=C(\C)c2ccc(NC(=O)c3ccc(Cl)cc3)cc2)s1	HepG2	MTT	10 µM	–	viability	4.04%
